Assay results: ChEMBL document CHEMBL4732044, “Discovery of a promising agent IQZ23 for the treatment of obesity and related metabolic disorders” (Eur J Med Chem, 2020)
Activity calls are given as the source filed them. No cut-off for these calls is given here.

Assays:
[1] = tested on: C2C12; assay: Activation of AMPK pathway in mouse C2C12 cells assessed as increase in glucose uptake at 1 uM after 6 hrs in presence of LY-294002 by 2-NBDG/Hoechst 33342 staining based Confocal microscopic method; assay type: cell-based; conditions: filed as activator
How it was run: (§1)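 C2C12 myoblasts kept in DMEM with 10% FBS and 1% penicillin/streptomycin at 37 °C under 5% CO2.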

[2] = tested on: 3T3-L1; assay: Lipid lowering activity in mouse 3T3-L1 cells assessed as adipogenic cocktail-induced triglyceride levels at 1 uM after 3 days by GPO-POD assay relative to control; assay type: functional; conditions: time 3 day
How it was run: (§2)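 3T3-L1 cells were differentiated (cocktail on days 0–3, insulin thereafter) with 1 µM compound present during defined windows (days 0–3, 3–6, 6–9, or 0–3/0–6/0–9). TG was measured at day 9 by GPO-POD after Triton X-100 lysis and sonication. TG was normalized to BCA protein and expressed as % of differentiated control.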

[3] = tested on: Mus musculus; assay: Antiobesity activity in high fat diet-induced obese C57BL/6J mouse model assessed as albumin level at 20 mg/kg, ip administered for every other days for 6 weeks by auto-analyzer method (reference value: 38.7 […]); assay type: functional
How it was run: (§3)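 Male C57BL/6J mice (7–8 weeks) fed HFC diet (60% fat, 1% cholesterol) for up to 14 weeks. From week 9, given 20 mg/kg i.p. every other day for 6 weeks in saline with 10% ethanol and 10% castor oil, or vehicle. Body weight and food intake recorded daily. At end, mice fasted 6 h, anesthetized, and blood collected into EDTA. Plasma chemistry run on an auto-analyzer; insulin by ultra-sensitive ELISA.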

[4] = tested on: 3T3-L1; assay: Inhibition of mouse 3T3-L1 cells adipocyte differentiation assessed as reduction in adipogenic cocktail-induced ACC protein expression at 0.3 to 1 uM after 6 days by Western blot analysis; assay type: functional, cell-based; conditions: dose 0.3-1 µM, time 6.0 day
How it was run: (§4)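 3T3-L1 preadipocytes were differentiated with cocktail for 3 days, then insulin medium for 3 days, with compound (0.3 or 1 µM) present throughout. Cells were harvested on day 6 and proteins measured by Western blot, with densitometry normalized to actin.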

[5] = tested on: 3T3-L1; assay: Lipid lowering activity in mouse 3T3-L1 cells assessed as adipogenic cocktail-induced triglyceride levels at 1 uM up to 9 days by GPO-POD assay relative to control; assay type: functional, cell-based; conditions: time day <=9; how it was run: as §2
[6] = tested on: 3T3-L1; assay: Activation of AMPK pathway in adipogenic cocktail-induced mouse 3T3-L1 cells assessed as decrease in ATP level at 0.3 to 1 uM after 24 hrs; assay type: cell-based; conditions: filed as activator, dose 0.3-1 µM
How it was run: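 Confluent 3T3-L1 pre-adipocytes exposed to adipogenic cocktail (0.5 mM IBMX, 100 ng/mL dexamethasone, 2 µg/mL insulin) with compound at 0.3 or 1 µM for 24 h. ATP quantified with a commercial luminescent kit and normalized to protein.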

[7] = tested on: Mus musculus; assay: Antiobesity activity in high fat diet-induced obese C57BL/6J mouse model assessed as blood urea nitrogen level at 20 mg/kg, ip administered for every other days for 6 weeks by auto-analyzer method (reference value: 14.6 +/- 1.4 mM); assay type: functional
[8] = tested on: 3T3-L1; assay: Lipid lowering activity in mouse 3T3-L1 cells assessed as adipogenic cocktail-induced triglyceride levels at 1 uM after 3 to 6 days by GPO-POD assay relative to control; assay type: functional; conditions: time 3-6 day; how it was run: as §2
[9] = tested on: Mus musculus; assay: Antiobesity activity in high fat diet-induced obese C57BL/6J mouse model assessed as total bilirubin level at 20 mg/kg, ip administered for every other days for 6 weeks by auto-analyzer method (reference value: 1.3 +/- 0.12 mM); assay type: functional
[10] = tested on: 3T3-L1; assay: Inhibition of mouse 3T3-L1 cells adipocyte differentiation assessed as reduction in adipogenic cocktail-induced fatty acid synthase protein expression at 0.3 to 1 uM after 6 days by Western blot analysis; assay type: functional, cell-based; conditions: dose 0.3-1 µM, time 6.0 day; how it was run: as §4
[11] = tested on: 3T3-L1; assay: Activation of AMPK pathway in mouse 3T3-L1 cells assessed as increase in PCG1alpha mRNA expression at 0.3 to 1 uM after 24 hrs by RT-qPCR analysis; assay type: cell-based; conditions: filed as activator, dose 0.3-1 µM
[12] = tested on: Mus musculus; assay: Antiobesity activity in high fat diet-induced obese C57BL/6J mouse model assessed as decrease in lean mass at 20 mg/kg, ip administered for every other days for 6 weeks; assay type: functional, organism-based
[13] = tested on: Mus musculus; assay: Antiobesity activity in high fat diet-induced obese C57BL/6J mouse model assessed as decrease in liver weight at 20 mg/kg, ip administered for every other days for 6 weeks; assay type: functional, organism-based
[14] = tested on: Mus musculus; assay: Antiobesity activity in high fat diet-induced obese C57BL/6J mouse model assessed as ratio of LDL cholesterol level to HDL cholesterol level at 20 mg/kg, ip administered for every other days for 6 weeks by auto-analyzer method (reference value: 0.4 +/- 0.13); assay type: functional
[15] = tested on: Mus musculus; assay: Antiobesity activity in high fat diet-induced obese C57BL/6J mouse model assessed as decrease in AUC of ITT at 20 mg/kg, ip administered for every other days for 6 weeks by ITT method; assay type: functional, organism-based
How it was run: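 Male C57BL/6J mice on HFC diet dosed i.p. For GTT, after 3 weeks of treatment: 6 h fast, then i.p. glucose 2 g/kg. For ITT, after 6 weeks: 6 h fast, then i.p. insulin 0.4 U/mouse. Tail-vein glucose measured at 0, 15, 30, 60 and 120 min; AUC calculated.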

[16] = tested on: Mus musculus; assay: Antiobesity activity in high fat diet-induced obese C57BL/6J mouse model assessed as decrease in body weight at 20 mg/kg, ip administered for every other days for 6 weeks; assay type: functional, organism-based; how it was run: as §3
[17] = tested on: 3T3-L1; assay: Activation of AMPK pathway in adipogenic cocktail-induced mouse 3T3-L1 cells assessed as increase in AMP to ATP ratio at 0.3 to 1 uM after 24 hrs; assay type: cell-based; conditions: filed as activator, dose 0.3-1 µM
[18] = tested on: 3T3-L1; assay: Inhibition of mouse 3T3-L1 cells adipocyte differentiation assessed as reduction in adipogenic cocktail-induced SREBP-1c protein expression at 0.3 to 1 uM after 24 hrs by Western blot analysis; assay type: functional, cell-based; conditions: dose 0.3-1 µM
How it was run: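 3T3-L1 preadipocytes were exposed to adipogenic cocktail with compound (0.3 or 1 µM) and harvested on day 1. Lysates were resolved by SDS-PAGE, immunoblotted (primary antibody overnight at 4 °C, HRP secondary) and quantified by densitometry normalized to actin.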

[19] = tested on: C2C12; assay: Activation of AMPK pathway in mouse C2C12 cells assessed as increase in glucose uptake at 1 uM after 6 hrs by 2-NBDG/Hoechst 33342 staining based Confocal microscopic method; assay type: cell-based; conditions: filed as activator; how it was run: as §1
[20] = Apparent volume of distribution in Sprague-Dawley rat at 2 mg/kg, iv up to 24 hrs by LC-MS/MS analysis; conditions: in vivo, read-out: Vz
[21] = tested on: 3T3-L1; assay: Lipid lowering activity in mouse 3T3-L1 cells assessed as reduction in adipogenic cocktail-induced triglyceride levels at 5 uM incubated for 6 days by GPO-POD assay relative to control; assay type: functional; parameters: scale not given: the % may be the effect or the level left; conditions: time 6 day
How it was run: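 Confluent 3T3-L1 cells were treated from day 0 in cocktail (IBMX, dexamethasone, insulin) for 3 days, then re-dosed in insulin medium for 3 more days. For dose–response, concentrations were 0–10 µM (0.01, 0.1, 0.3, 1, 3, 10). On day 6, cells were lysed in 0.2% Triton X-100 and TG was measured by GPO-POD and normalized to BCA protein as % of control. EC50 was fitted from the dose–response. N = 4.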

[22] = AUC(0 to t) in Sprague-Dawley rat at 2 mg/kg, iv up to 24 hrs by LC-MS/MS analysis; conditions: in vivo

In the case of COc1ccc2[nH]c(-c3nc(NCCCCN4CCCC4)c4ccccc4n3)c(C=O)c2c1, the Activity [1] is reported as “Active”, the Activity [2] is reported as 74.2% and the Activity [3] is reported as 30.4 g/L. For the same compound, the inhibition [4] was “Active”, the Activity [5] was “Active” and the Activity [6] was “Active”. The Activity [7] was 11.5 mM, the Activity [8] was 61.8% and the Activity [9] was 0.9 mmol. The inhibition [10] was “Active”, the Activity [11] was “Active” and the Activity [12] was “Active”. The Activity [13] was “Active”, the Ratio [14] was 0.25 and the Activity [15] was “Active”. The Activity [16] was “Active”, the Activity [17] was “Active” and the inhibition [18] was “Active”.

For CN(C)CCCNc1nc(-c2[nH]c3ccccc3c2C=O)nc2ccccc12, the Activity [19] was “Active”, the Vd [20] was 33.8 L/kg and the Activity [21] was 89.3%. The AUC(0-t) at 24 h [22] was 635 ng·h/mL.
